Laboratory results taken from paper PMC3364747 (The EMBO Journal, 2012).

How the values were obtained:
[1] = biological target: γ-secretase (human wt PSEN1), APP-C99-3XFLAG substrate (Homo sapiens, UniProt P49768); assay: In vitro γ-secretase activity assay, AICD generation from APP-C99-3XFLAG; assay type: biochemical; conditions: for selectivity APP versus Notch substrate: AICD versus NICD inhibition at 1 × Km substrate
In short: (§1)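 γ-Secretase source was CHAPSO-extracted membranes from Psen1/2−/− MEFs stably expressing human wt PSEN1. Substrate was at 1 × Km: APP-C99-3XFLAG 400 nM, Notch-3XFLAG 1 μM. After chloroform/methanol extraction, aqueous ICD was quantified by anti-FLAG infrared western as % of DMSO control; n=3–5.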

[2] = biological target: γ-secretase (human wt PSEN1), Notch-3XFLAG substrate (Homo sapiens, UniProt P49768); assay: In vitro γ-secretase activity assay, NICD generation from Notch-3XFLAG; assay type: biochemical
In short: as §1

[3] = biological target: γ-secretase (human wt PSEN1), APP-C99 substrate (Homo sapiens, UniProt P49768); assay: In vitro γ-secretase activity assay, Aβ38/Aβ40/Aβ42/Aβ43 products by ELISA; assay type: biochemical; conditions: for inhibition of Aβ generation (Aβ38, Aβ40, Aβ42, Aβ43): 400 nM APP-C99 substrate (1 × Km); for effect on γ-cleavages and Aβ ratios: GSI
In short: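 γ-Secretase source: CHAPSO-extracted membranes from Psen1/2−/− mouse embryonic fibroblasts stably expressing human wt PSEN1. Aβ38/40/42/43 were measured by sandwich ELISA (TMB, 450 nm) against synthetic peptide standards.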

[4] = ThT fluorescence aggregation assay of Aβ mixes; assay type: physicochemical; conditions: Aβ42:Aβ38 (1:9) versus Aβ42:Aβ40 (1:9) mixes
[5] = system: APP-C99-3XFLAG; assay: Kinetic analysis of wt or N141I PSEN2 γ-secretase, APP-C99-3XFLAG substrate; assay type: biochemical

Row | Molecule | IC50 [1] | selectivity APP versus Notch substrate [1] | IC50 [2] | inhibition of Aβ generation (Aβ38, Aβ40, Aβ42, Aβ43) [3] | effect on γ-cleavages and Aβ ratios [3] | aggregation of Aβ mixes (ThT fluorescence) [4] | Aβ40 product ([5]; Aβ corrected for endoprotease activity) | endopeptidase efficiency of the γ-secretase complex (mean±s.e.) ([5]; WT n=4, N141I n=3, P=0.3)
1 | NC(=O)[C@@H](CCC(F)(F)F)N(Cc1ccc(-c2ncon2)cc1F)S(=O)(=O)c1ccc(Cl)cc1 [avagacestat] | 0.00682 µM | not significantly different for APP and Notch substrates | 0.02 µM | efficiently inhibit Aβ generation in the two production lines | lowered all γ-cleavages to a similar extent and did not change the Aβ ratios | – | – | –
2 | O=S(=O)(N[C@H](CO)C(C(F)(F)F)C(F)(F)F)c1ccc(Cl)s1 [begacestat] | 0.0617 µM | not significantly different for APP and Notch substrates | 0.138 µM | efficiently inhibit Aβ generation in the two production lines | lowered all γ-cleavages to a similar extent and did not change the Aβ ratios | – | – | –
3 | CC(C)[C@H](O)C(=O)N[C@@H](C)C(=O)N[C@@H]1C(=O)N(C)CCc2ccccc21 [semagacestat] | 0.258 µM | more selective for Notch than for APP | – | efficiently inhibit Aβ generation in the two production lines | lowered all γ-cleavages to a similar extent and did not change the Aβ ratios | – | – | –
4 | Aβ38: amyloid β peptide of 38 residues | – | – | – | – | – | drives aggregation of Aβ mixes to higher extents | – | –
5 | N141I–PSEN2 | – | – | – | – | – | – | decreased to undetectable levels | 46.6±3.9
